Reference: BindingDB's records for doi:10.1021/np900192r (Cnrs, 2009)

target: Bcl-2-like protein 1 (Homo sapiens, UniProt Q07817); assay: Binding affinity to Bcl-xL by fluorescein-labeled Bak-BH3 peptide competition binding assay
Summary of the method: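 Fluorescence polarization competition on Bcl-xL against a fluorescein-tagged Bak BH3-domain peptide as the reference ligand. Ki is the dissociation constant at equilibrium with the reference ligand. Unlabeled Bak(BH3) peptide and a substituted terphenyl derivative served as positive controls. Bcl-xL values are from duplicate runs.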

Bcl-2-like protein 1, sequence (Q07817 whole entry): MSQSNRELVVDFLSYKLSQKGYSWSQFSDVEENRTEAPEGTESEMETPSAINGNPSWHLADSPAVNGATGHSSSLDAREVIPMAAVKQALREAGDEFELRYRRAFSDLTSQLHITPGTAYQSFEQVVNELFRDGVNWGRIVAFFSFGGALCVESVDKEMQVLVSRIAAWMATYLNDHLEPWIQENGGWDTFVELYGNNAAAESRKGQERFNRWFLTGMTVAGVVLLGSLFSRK

Ki, > 100 µM:
CC(=O)O[C@@H]1[C@@H](OC(C)=O)[C@@H](O)[C@H](OC[C@]2(C)[C@@H](OC(C)=O)C[C@H](O)[C@]3(C)[C@H]4CC=C5[C@H]6C[C@](C)(C(=O)O)CC[C@]6(C)CC[C@@]5(C)[C@]4(C)CC[C@@H]23)O[C@H]1C [23-O-[alpha-L-(3',4'-Diacetylrhamnopyranosyl]-3beta-acetylimberbic acid]
COC(=O)[C@]1(C)CC[C@]2(C)CC[C@]3(C)C(=CC[C@@H]4[C@@]5(C)[C@@H](O)C[C@H](OC(C)=O)[C@@](C)(CO[C@@H]6O[C@@H](C)[C@H](OC(C)=O)[C@@H](O)[C@H]6O)[C@@H]5CC[C@]43C)[C@H]2C1 [23-O-[alpha-L-(4'-Acetylrhamnopyranosyl]-3beta-acetylimberbic acid 29-methyl ester]
CC(=O)O[C@@H]1[C@@H](O)[C@@H](O)[C@H](OC[C@]2(C)[C@@H](OC(C)=O)C[C@H](O)[C@]3(C)[C@H]4CC=C5[C@H]6C[C@](C)(C(=O)O)CC[C@]6(C)CC[C@@]5(C)[C@]4(C)CC[C@@H]23)O[C@H]1C [23-O-[alpha-L-(4'-Acetylrhamnopyranosyl]-3beta-acetylimberbic acid]
